Experiments:
[1] = Evaluated in vitro for its ability to inhibit prostaglandin E2 production in cultured chondrocyte cells at 12 mg/kg dose; type: functional, organism-based; conditions: Rattus norvegicus
Rattus norvegicus [2] = assay: Evaluated for the inhibition of adjuvant-induced hind paw edema in rats at 12 mg/kg dose; type: functional
In short: (§1)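 Male Sprague-Dawley rats (180-200 g), groups of 10; 0.1 mL Freund's complete adjuvant (0.5 mg killed, dried Mycobacterium butyricum in mineral oil) intradermally into left hindpaw. Compound or vehicle (0.5% Tween 80 in water) by gastric lavage just before FCA (day 0) and at 24 and 48 h. Paw volume by plethysmometer before FCA and on day 3; % inhibition of mean edema versus control.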

[3] = Evaluated in vitro for its ability to inhibit prostaglandin E2 production in cultured chondrocyte cells at 25 mg/kg dose; type: functional, organism-based; conditions: Rattus norvegicus
Rattus norvegicus [4] = assay: Evaluated for the inhibition of adjuvant-induced hind paw edema in rats at 25 mg/kg dose; type: functional; in short: as §1

SMILES	IC50 [1]	IC50 [3]	inhibition in vivo at 12 mg/kg (Rattus norvegicus [2])	inhibition in vivo at 25 mg/kg (Rattus norvegicus [4])
CCc1cccc2c3c(n(C)c12)C(CC)(CC(=O)O)OCC3 (stereo not drawn)		25 µM		11%
CCc1cc(O)cc2c3c([nH]c12)C(CC)(CC(=O)O)OCC3 (stereo not drawn) [6-HYDROXYETODOLAC]		6.5 µM		10%
CCc1cccc2c3c([nH]c12)C(CC)(CC(=O)O)OCC3=O (stereo not drawn)		0.185 µM		21%
CCc1cccc2c3c([nH]c12)C(CC)(CC(=O)O)OCC3NC(N)=O (stereo not drawn) [4-UREIDOETODOLAC]		> 100 µM		

The next lines start with results.

IC50 [1]	IC50 [3]	SMILES	inhibition in vivo at 12 mg/kg (Rattus norvegicus [2])	inhibition in vivo at 25 mg/kg (Rattus norvegicus [4])
50 µM		CCc1c(O)ccc2c3c([nH]c12)C(CC)(CC(=O)O)OCC3 (stereo not drawn) [7-HYDROXYETODOLAC]	8%	
	2 µM	CCC1(CC(=O)O)OCCc2c1[nH]c1c(C(C)O)cccc21 (stereo not drawn) [8-(1-HYDROXYETHYL)ETODOLAC]		14%
	0.025 µM	CCc1cccc2c3c([nH]c12)C(CC)(CC(=O)O)OCC3 (stereo not drawn) [ETODOLAC]		65%

From ChEMBL document CHEMBL1124196, “Etodolac, a novel antiinflammatory agent. The syntheses and biological evaluation of its metabolites” (J Med Chem, 1988)
